In the library only some 4.8% were active in any assay of this set; here they are far more common.
NALP1 yeast inh – inhibitors of NALP1 inflammasome in yeast; S. cerevisiae NALP1/ASC/caspase-1 growth, X-gal OD620, 72 h; inhibition, % at 10 µM; 0.61% of 280,000 active; AID 2071; in the data active means inhibition mostly above about 24%, no sharp cut-off; inactive means mostly below about 32%
NALP3 yeast inh – inhibitors of NALP3 inflammasome in yeast; Yeast reconstituted NLRP3/ASC/caspase-1, beta-gal luminescence, 24 h; inhibition, % at 10 µM; 0.39% of 330,000 active;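 active means inhibition of 50% or more; inactive means inhibition below 50%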;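 further: plate controls were induced DMSO wells for no effect and uninduced yeast grown without galactose for full effect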
Calb FLC – C. albicans growth modulation with fluconazole; C. albicans CaCi-2 + fluconazole, Alamar Blue growth, 48 h; growth inhibition, % (no concentration beside the values); 0.57% of 300,000 active; AID 1979;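 active means growth inhibition above about 58% in most replicates, limit read from the data, passing the limit was not always enough; inconclusive means exactly half the replicates above a set limit; inactive means most replicates below a set limit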;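 further: all wells also contain fluconazole at 8 µg/ml as a sub-toxic cotreatment; 0% = median of DMSO wells and 100% = median of geldanamycin control wells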
ALR H2O2 inh – human ALR oxidase inhibition via reduced H2O2 | P55789 | purified ALR, DTT oxidation, H2O2 HRP-luminol luminescence | inhibition, % (test concentration not listed) | 3.8% of 290,000 active;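 active means mean replicate inhibition above about 79%, with every replicate also reaching it, limit read from the data; inconclusive means only one of the two criteria met; inactive means mean below limit and not every replicate reaching it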
Target sequence (P55789 whole entry, looked up): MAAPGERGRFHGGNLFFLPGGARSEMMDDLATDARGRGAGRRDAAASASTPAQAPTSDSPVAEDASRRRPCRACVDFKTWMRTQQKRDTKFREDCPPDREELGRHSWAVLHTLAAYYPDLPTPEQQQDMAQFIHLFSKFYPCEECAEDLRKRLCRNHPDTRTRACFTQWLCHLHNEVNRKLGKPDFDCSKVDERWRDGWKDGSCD
ATG4B inhibitor – blocks human ATG4B protease cleavage of LC3 substrate. Q9Y4P1. ATG4B cleavage of LC3-PLA2, NBD-HPC fluorescence, 1 h. inhibition, % at 8.33 µM. 0.51% of 340,000 active; in the data active means inhibition above about 40%
UCH37 DUB inh – blocks the human deubiquitinase UCH37 | Q9Y5K5 | purified proteasome/UCH37, Ub-AMC cleavage fluorescence | inhibition, % (test concentration not listed) | 0.33% of 330,000 active | AID 588478;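 active means mean inhibition over replicate wells above about 20%, limit read from the data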;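 further: 0% = compound-free wells with enzyme and 100% = wells lacking proteasome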
Target sequence (Q9Y5K5 whole entry, looked up): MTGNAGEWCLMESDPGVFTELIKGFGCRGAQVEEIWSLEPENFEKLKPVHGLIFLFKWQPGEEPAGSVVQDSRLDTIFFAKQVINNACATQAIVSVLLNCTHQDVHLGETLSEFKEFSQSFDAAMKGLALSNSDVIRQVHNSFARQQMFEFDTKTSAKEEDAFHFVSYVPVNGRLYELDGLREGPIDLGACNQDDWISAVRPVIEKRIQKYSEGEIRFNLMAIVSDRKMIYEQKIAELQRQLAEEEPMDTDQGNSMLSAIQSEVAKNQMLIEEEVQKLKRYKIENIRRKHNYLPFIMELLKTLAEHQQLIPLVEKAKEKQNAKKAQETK
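Material: Human UCH37 enzyme supplied as purified proteasome complex | Schedule: 30 min compound-proteasome preincubation then 25 min substrate reaction, room temperature | Detection: AMC fluorescence from Ub-AMC cleavage, excitation 355 nm, emission 460 nm | Benchmarks: Wells without proteasome as full block, compound-free enzyme plus substrate as uninhibited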
Numbers without * were called inactive.

Results for O=C(Cc1ccc(Br)cc1)N1CCN(C(=O)c2ccccc2)CC1 ?
NALP3 yeast inh: 11; ALR H2O2 inh: -1; ATG4B inhibitor: -16; UCH37 DUB inh: 0

What do the screens show for `O=C(NN=Cc1ccc(O)c(O)c1)NC12CC3CC(CC(C3)C1)C2`?
UCH37 DUB inh: 3

How did COc1ccc(/C=N/Nc2ccccn2)cc1OC do in these assays?
NALP1 yeast inh: 12; NALP3 yeast inh: -11; Calb FLC: -6; ALR H2O2 inh: 99*; ATG4B inhibitor: -6

How did O=C1C=CC(=O)N1CCNc1ncc(C(F)(F)F)cc1Cl do in these assays?
NALP1 yeast inh: 55*; NALP3 yeast inh: -46; Calb FLC: -22; ATG4B inhibitor: 0; UCH37 DUB inh: 1

What do the screens show for `CCCn1c(N)c(N2CCCCC2)c(=O)n(CC(=O)Nc2ccccc2C)c1=O`?
NALP1 yeast inh: 37*; NALP3 yeast inh: 9; Calb FLC: -2; ALR H2O2 inh: 14; ATG4B inhibitor: -6; UCH37 DUB inh: -2

Results for CCN(CCNC(=O)c1cccc(N2CCCC2=O)c1)c1ccccc1 ?
NALP1 yeast inh: -3; NALP3 yeast inh: 15; ALR H2O2 inh: 98*; ATG4B inhibitor: -12; UCH37 DUB inh: 0

Results for O=C(/C(=C/c1ccccc1)n1cncn1)c1ccc(Cl)cc1Cl ?
NALP1 yeast inh: 43*; NALP3 yeast inh: 32; Calb FLC: -4; ALR H2O2 inh: 71; ATG4B inhibitor: -2; UCH37 DUB inh: 1

How did COc1cccc(-c2n[nH]c(=S)n2Cc2ccco2)c1OC do in these assays?
NALP1 yeast inh: -7; NALP3 yeast inh: 12; Calb FLC: 9; ALR H2O2 inh: 87*; ATG4B inhibitor: 9; UCH37 DUB inh: 4

Results for CSC(=NC#N)N1CCN(c2ccccc2)CC1 ?
NALP1 yeast inh: 5; NALP3 yeast inh: 6; Calb FLC: 20; ALR H2O2 inh: 76*; ATG4B inhibitor: 0; UCH37 DUB inh: 2

How did COC(=O)c1ccc(NC(=O)CSc2nc(=O)cc(N)n2-c2ccccc2)cc1 do in these assays?
NALP1 yeast inh: 0; NALP3 yeast inh: 23; Calb FLC: 5; ALR H2O2 inh: 99*; ATG4B inhibitor: -10; UCH37 DUB inh: 2

What do the screens show for `CCOC(=O)/C(C#N)=C1/C=CN(C)C(C)=N1`?
NALP1 yeast inh: 14; NALP3 yeast inh: 10; Calb FLC: 2; ALR H2O2 inh: -2; ATG4B inhibitor: -7; UCH37 DUB inh: 21*

What do the screens show for `COc1ccccc1N1CCN(CCCC(=O)c2ccc(F)cc2)CC1`?
NALP1 yeast inh: 11; NALP3 yeast inh: 10; ALR H2O2 inh: 64; ATG4B inhibitor: 4; UCH37 DUB inh: 1

Results for COc1ccc(-c2cc(C(=O)N/N=C/c3sccc3C)c3ccccc3n2)c(OC)c1 ?
NALP1 yeast inh: 41*; NALP3 yeast inh: 15; Calb FLC: 6; ALR H2O2 inh: -11; ATG4B inhibitor: -5

How did CC(=NNc1cc(N2CCCCC2)nc(C)n1)c1ccc(Br)cc1 do in these assays?
UCH37 DUB inh: 0

Results for Nc1ncnc(Nc2ccc(F)cc2)n1 ?
NALP1 yeast inh: 16; NALP3 yeast inh: -3; Calb FLC: -17; ATG4B inhibitor: -2; UCH37 DUB inh: 3

Results for Cc1cc(C=NNC(=O)Cn2c3ccccc3c(=O)c3ccccc32)c(C)n1-c1ccccc1 ?
UCH37 DUB inh: -56

Results for Cc1cccc(C2CC3(CC(C)(C)NC(=S)N3)Oc3cc(O)ccc32)c1 (configuration not stated) ?
NALP1 yeast inh: -5; NALP3 yeast inh: 20; Calb FLC: 80*; ALR H2O2 inh: 2; ATG4B inhibitor: 21; UCH37 DUB inh: 2

How did Cc1c(Cl)cccc1NC(=O)CCC(=O)NN=Cc1ccco1 do in these assays?
UCH37 DUB inh: 5

What do the screens show for `CCOc1ccc(C(=NO)C(C)NO)cc1` (configuration not stated)?
UCH37 DUB inh: 2

Results for COc1cc(C=O)ccc1OCCCOc1ccccc1[N+](=O)[O-] ?
NALP1 yeast inh: 19; NALP3 yeast inh: 6; Calb FLC: 5; ATG4B inhibitor: -3; UCH37 DUB inh: 3

What do the screens show for `CCCCN1C(N)=NC[C@@H]1Cc1ccc(O)cc1`?
NALP3 yeast inh: 13; Calb FLC: 9; ALR H2O2 inh: 56; ATG4B inhibitor: -2; UCH37 DUB inh: -2

Results for Cc1cc(C=Nn2cnnc2)c(C)n1-c1ccc2c(c1)OCO2 ?
UCH37 DUB inh: 6

How did COc1cc(CNc2ccc3[nH]c(=O)[nH]c3c2)ccc1OCc1ccccc1 do in these assays?
NALP1 yeast inh: 4; NALP3 yeast inh: 25; Calb FLC: 23; ALR H2O2 inh: 68; ATG4B inhibitor: 1; UCH37 DUB inh: -4

Results for Cc1ccc(-c2ccnc(=S)[nH]2)cc1 ?
NALP1 yeast inh: -14; NALP3 yeast inh: 24; Calb FLC: -9; ALR H2O2 inh: 100*; ATG4B inhibitor: -4; UCH37 DUB inh: 4

What do the screens show for `CCCS(=O)(=O)N1CCC(C(=O)NCCCN(CC)c2cccc(C)c2)CC1`?
NALP1 yeast inh: 36; NALP3 yeast inh: 11; ALR H2O2 inh: 16; ATG4B inhibitor: -9; UCH37 DUB inh: -4

Results for COCCn1c(SCC(=O)Nc2cccc(NC(C)=O)c2)nc2c([nH]c3ccccc32)c1=O ?
NALP1 yeast inh: 16; NALP3 yeast inh: 14; ALR H2O2 inh: 98*; ATG4B inhibitor: 6; UCH37 DUB inh: -2

Results for CN(C(=O)COC(=O)c1ccccc1Nc1ccccc1)C1CCS(=O)(=O)C1 (configuration not stated) ?
NALP1 yeast inh: -6; NALP3 yeast inh: -14; Calb FLC: 34; ALR H2O2 inh: 99*; ATG4B inhibitor: -6; UCH37 DUB inh: -2
